Test results published in ChEMBL document CHEMBL1138521, “Discovery of 4-(5-(4-chlorophenyl)-2-methyl-3-propionyl-1H-pyrrol-1-yl)benzenesulfonamide (A-867744) as a novel positive allosteric modulator of the alpha7 nicotinic acetylcholine receptor” (J Med Chem, 2009).
Blank lines part the entries; values can stand above or below the compound they belong to. Calls of active or inactive are those of the source. The calls are words filed in the database; no cut-off is given here.

Columns and labels:
[1] = molecular target: T1, Neuronal acetylcholine receptor subunit alpha-7 (Homo sapiens, UniProt P36544); assay: Allosteric modulator activity at alpha7 nAChR in human IMR32 cells assessed as stimulation of agonist-induced intracellular calcium level by FLIPR assay relative to 1-(5-chloro-2,4-dimethoxyphenyl)-3-(5-methylisoxazol-3-yl)urea; assay type: functional, cell-based; details: IMR-32
How it was run: (§1)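 IMR-32 human neuroblastoma cells (endogenous α7) on poly-D-lysine plates, loaded with calcium-4 no-wash dye in NMDG buffer (10 mM HEPES pH 7.4, 10 mM CaCl2) 1 h at 25 °C. Peak fluorescence over baseline, normalized to maximum; EC50 from 2–5 experiments in duplicate.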

[2] = molecular target: T1, Neuronal acetylcholine receptor subunit alpha-7; assay: Allosteric modulator activity at alpha7 nAChR in human IMR32 cells assessed as stimulation of agonist-induced intracellular calcium level by FLIPR assay; assay type: functional, cell-based, IMR-32; how it was run: as §1
[3] = Metabolic stability in rat liver microsomes assessed as compound remaining after 30 mins; assay type: ADME, Microsome; details: read-out: Stability
How it was run: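 Microsomes prewarmed 10 min at 37 °C; reaction started with compound (1 µM final) and NADPH (1 mM final) at 0.5 mg/mL protein, in triplicate. Sampled at 0, 10, 20 and 30 min; stopped with acetonitrile/methanol containing warfarin internal standard; centrifuged supernatant analysed by HPLC-MS.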

[4] = test system: Brain; assay: Drug level in brain of DBA/2 mouse model of sensory gating deficits at 0.1 umol/kg, ip; assay type: functional, tissue-based
How it was run: (§2)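 DBA/2 mice dosed ip at 0.1, 1.0 or 10.0 µmol/kg in vehicle of 5% DMSO and 5% Solutol in PBS; brain concentration reported in ng/g.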

[5] = Half life in rat at 2 umol/kg, iv; assay type: ADME, organism-based; details: in vivo
[6] = test system: Brain; assay: Drug level in brain of DBA/2 mouse model of sensory gating deficits at 10 umol/kg, ip; assay type: functional, tissue-based; how it was run: as §2
[7] = Oral bioavailability in rat at 2 umol/kg; assay type: ADME, organism-based; details: in vivo
[8] = molecular target: Neuronal acetylcholine receptor; alpha3/beta4 (Homo sapiens) (UniProt P30926+P32297); assay: Activity at human recombinant alpha3beta4 nAChR expressed in HEK293 cells assessed as potentiation of nicotine-evoked calcium transients up to 30 uM; assay type: cell-based
[9] = test system: Mus musculus; assay: Improvement in gating deficits in DBA/2 mouse model of sensory gating deficits assessed as reduction in ratio of response to test stimulus relative to preceding response to conditioning stimulus at 0.1 to 10 umol/kg, ip by paired auditory stimulus paradigm assay; assay type: functional, organism-based
How it was run: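 DBA/2 mice (16–20 g) implanted with hippocampal CA3 EEG electrodes under ketamine/xylazine/acepromazine, ≥4 days recovery. Dosed ip in 5% DMSO/5% Solutol in PBS immediately before recording; 120 paired 5 ms white-noise bursts 0.5 s apart over 30 min. N40 amplitude T:C ratio. Within-subjects random-order crossover with vehicle, ≥72 h apart; mean ± SEM, one-way ANOVA with Newman-Keuls test.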

[10] = test system: Rattus norvegicus; assay: Plasma concentration Sprague-Dawley rat at 30 mg/kg; assay type: ADME, organism-based; set-up: dose 30 mg/kg; details: in vivo
How it was run: (§3)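 Anesthetized rat cardiovascular assay at 3, 10 and 30 mg/kg, with plasma concentrations measured alongside mean arterial pressure, heart rate, contractility and peripheral vascular resistance.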

[11] = test system: Oocyte; assay: Modulator activity at alpha7 nAChR in Xenopus laevis oocytes cells assessed as activation of electric currents at 0.1 nM to 10 uM at -60 mV by two-electrode voltage clamp technique; assay type: cell-based
How it was run: (§4)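 Xenopus oocytes, collagenase-defolliculated, injected with ~20–25 ng α7 nAChR cRNA, kept at 18 °C and used 2–7 days later. Two-electrode voltage clamp at −60 mV, room temperature, in Ba2+-OR2 with 0.5 µM atropine. Modulator applied ≥60 s before 1 s application of 100 µM ACh. Apparent peak current expressed as percent of 100 µM ACh response; sigmoidal variable-slope fit.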

[12] = molecular target: Neuronal acetylcholine receptor; alpha4/beta2 (Homo sapiens) (UniProt P17787+P43681); assay: Activity at human recombinant alpha4beta2 nAChR expressed in HEK293 cells assessed as potentiation of nicotine-evoked calcium transients up to 30 uM; assay type: cell-based
[13] = Plasma clearance in monkey at 0.5 umol/kg, iv; assay type: ADME, organism-based, Macaca mulatta; details: rhesus monkey
[14] = Plasma clearance in rat at 2 umol/kg, iv; assay type: ADME, organism-based
[15] = Volume of distribution at steady state in rat at 2 umol/kg, iv; assay type: ADME, organism-based; details: in vivo, read-out: Vdss
[16] = test system: Rattus norvegicus; assay: Plasma concentration Sprague-Dawley rat at 3 mg/kg; assay type: ADME, organism-based; set-up: dose 3 mg/kg; details: in vivo; how it was run: as §3
[17] = Half life in monkey at 0.5 umol/kg, iv; assay type: ADME, organism-based, Macaca mulatta; details: rhesus monkey, in vivo
[18] = Oral bioavailability in monkey at 1 umol/kg; assay type: ADME, organism-based, Macaca mulatta; details: rhesus monkey, in vivo
[19] = Volume of distribution at steady state in monkey at 0.5 umol/kg, iv; assay type: ADME, organism-based, Macaca mulatta; details: rhesus monkey, in vivo, read-out: Vdss
[20] = Cmax in rat at 2 umol/kg, po; assay type: ADME, organism-based; set-up: dose 2 umol/kg, route oral; details: in vivo
[21] = Volume of distribution at steady state in dog at 0.5 umol/kg, iv; assay type: ADME, organism-based, Canis lupus familiaris; details: in vivo, read-out: Vdss
[22] = test system: Oocyte; assay: Modulator activity at alpha7 nAChR in Xenopus laevis oocytes cells assessed as enhancement of acetylcholine-evoked electric currents at -60 mV by two-electrode voltage clamp technique; assay type: cell-based; how it was run: as §4
[23] = molecular target: Neuronal acetylcholine receptor subunit alpha-7 (Rattus norvegicus) (UniProt Q05941); assay: Modulator activity at alpha7 nAChR in rat neonatal cortical neurons assessed as enhancement of (R)-4-chloro-N-(quinuclidin-8-yl)benzamide-induced calcium flux response at 5 uM by FLIPR assay
How it was run: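 Primary neonatal rat cortical neurons cultured on poly-D-lysine plates (10000 cells/well), assayed 3 days after plating. Calcium-3 dye in HBSS with 20 mM HEPES. After 10 s baseline, modulator added for 3–5 min, then agonist. Peak fluorescence increase over baseline in RFU, normalized to maximal value.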

[24] = Half life in dog at 0.5 umol/kg, iv; assay type: ADME, organism-based, Canis lupus familiaris; details: in vivo
[25] = Cmax in monkey at 1 umol/kg, po; assay type: ADME, organism-based, Macaca mulatta; set-up: dose 1 umol/kg, route oral; details: rhesus monkey, in vivo
[26] = test system: Oocyte; assay: Modulator activity at alpha7 nAChR in Xenopus laevis oocytes cells assessed as decay of acetylcholine-evoked electric current response at -60 mV by two-electrode voltage clamp technique; assay type: cell-based; how it was run: as §4
[27] = Cmax in dog at 1 umol/kg, po; assay type: ADME, organism-based, Canis lupus familiaris; set-up: dose 1 umol/kg, route oral; details: in vivo
[28] = test system: Brain; assay: Drug level in brain of DBA/2 mouse model of sensory gating deficits at 1 umol/kg, ip; assay type: functional, tissue-based; how it was run: as §2
[29] = Plasma clearance in dog at 0.5 umol/kg, iv; assay type: ADME, organism-based, Canis lupus familiaris
[30] = test system: Rattus norvegicus; assay: Plasma concentration Sprague-Dawley rat at 10 mg/kg; assay type: ADME, organism-based; set-up: dose 10 mg/kg; details: in vivo; how it was run: as §3
[31] = Oral bioavailability in dog at 1 umol/kg; assay type: ADME, organism-based, Canis lupus familiaris; details: in vivo

T1 sequence (P36544 whole entry): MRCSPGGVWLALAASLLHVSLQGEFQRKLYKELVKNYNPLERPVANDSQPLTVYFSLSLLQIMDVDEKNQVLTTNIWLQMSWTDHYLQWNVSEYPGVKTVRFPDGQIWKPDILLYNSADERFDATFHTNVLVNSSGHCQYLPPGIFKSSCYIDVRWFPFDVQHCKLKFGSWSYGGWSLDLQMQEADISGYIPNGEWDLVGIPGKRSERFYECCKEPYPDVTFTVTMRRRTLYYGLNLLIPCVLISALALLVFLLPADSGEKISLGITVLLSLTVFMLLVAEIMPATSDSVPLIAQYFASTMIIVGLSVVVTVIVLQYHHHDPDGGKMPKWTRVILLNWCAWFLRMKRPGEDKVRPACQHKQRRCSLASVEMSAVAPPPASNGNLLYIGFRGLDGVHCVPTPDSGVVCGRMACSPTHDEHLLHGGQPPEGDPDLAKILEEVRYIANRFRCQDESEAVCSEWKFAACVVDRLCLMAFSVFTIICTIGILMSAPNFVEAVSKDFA
Chain of Neuronal acetylcholine receptor subunit alpha-7 (Rattus norvegicus) (Q05941 whole entry): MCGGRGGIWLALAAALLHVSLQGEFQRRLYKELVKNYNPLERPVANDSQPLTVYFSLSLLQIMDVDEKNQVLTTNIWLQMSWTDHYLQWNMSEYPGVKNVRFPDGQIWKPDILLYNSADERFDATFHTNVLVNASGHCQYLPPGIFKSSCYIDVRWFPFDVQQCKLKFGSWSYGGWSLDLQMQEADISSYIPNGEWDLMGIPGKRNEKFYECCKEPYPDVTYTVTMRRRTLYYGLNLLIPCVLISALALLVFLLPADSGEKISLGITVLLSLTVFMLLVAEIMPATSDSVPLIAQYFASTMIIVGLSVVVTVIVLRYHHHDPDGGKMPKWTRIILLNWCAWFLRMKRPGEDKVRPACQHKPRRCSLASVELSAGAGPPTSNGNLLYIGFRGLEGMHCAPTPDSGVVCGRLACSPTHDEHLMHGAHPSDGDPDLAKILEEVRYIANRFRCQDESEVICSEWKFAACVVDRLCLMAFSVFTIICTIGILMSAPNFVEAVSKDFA

remaining at 0.5 h [3]: 64%
SMILES: CC(=O)c1cc(-c2ccc(Cl)cc2)n(-c2ccc(S(N)(=O)=O)cc2)c1C

Efficacy [1]: 11%
EC50 [2]: > 30 µM
SMILES: Cc1c(C(=O)N2CCCCC2)cc(-c2ccc(Cl)cc2)n1-c1ccc(S(N)(=O)=O)cc1

Efficacy [1]: 8%
EC50 [2]: > 30 µM
SMILES: Cc1c(C(=O)O)cc(-c2ccc(Cl)cc2)n1-c1ccc(S(N)(=O)=O)cc1

Efficacy [1]: 5%
EC50 [2]: > 30 µM
SMILES: Cc1c(C(=O)N2CCOCC2)cc(-c2ccc(Cl)cc2)n1-c1ccc(S(N)(=O)=O)cc1

Efficacy [1]: 25%
remaining at 0.5 h [3]: 92%
EC50 [2]: 4.9 µM
SMILES: Cc1c(C(=O)C2CC2)cc(-c2ccc(Cl)cc2)n1-c1ccc(S(N)(=O)=O)cc1

Efficacy [1]: 4%
EC50 [2]: > 30 µM
SMILES: Cc1c(C(=O)N(C)C)cc(-c2ccc(Cl)cc2)n1-c1ccc(S(N)(=O)=O)cc1

Efficacy [1]: 57%
remaining at 0.5 h [3]: 31%
EC50 [2]: 9.4 µM
SMILES: Cc1c(C(=O)N2CCCC2)cc(-c2ccc(Cl)cc2)n1-c1ccc(S(N)(=O)=O)cc1

remaining at 0.5 h [3]: 3%
SMILES: CCOC(=O)c1cc(-c2ccc(Cl)cc2)n(-c2ccc(S(N)(=O)=O)cc2)c1C

half-life [5]: 1.7 h
bioavailability [7]: 83%
remaining at 0.5 h [3]: 96%
Activity [8]: inactive
Cp [10]: 12400 ng/mL
Activity [12]: inactive
clearance [13]: 41.7 mL/min/kg
clearance [14]: 35 mL/min/kg
Vd [15]: 4.6 L/kg
Cp [16]: 1000 ng/mL
half-life [17]: 1 h
bioavailability [18]: 68%
Vd [19]: 2.8 L/kg
Cmax [20]: 41 ng/mL
Vd [21]: 1.7 L/kg
Activity [23]: Active
half-life [24]: 1.3 h
Cmax [25]: 17 ng/mL
Cmax [27]: 87 ng/mL
clearance [29]: 18.3 mL/min/kg
Cp [30]: 5000 ng/mL
bioavailability [31]: 55%
SMILES: CCC(=O)c1cc(-c2ccc(Cl)cc2)n(-c2ccc(S(N)(=O)=O)cc2)c1C
Drug uptake [4]: 2 ng/g
Drug uptake [6]: 140 ng/g
Activity [9]: Active
Activity [11]: inactive
Activity [22]: Dose-dependent effect
Activity [26]: Active
Drug uptake [28]: 15 ng/g

The remaining lines, values behind:

SMILES: CCN(C)C(=O)c1cc(-c2ccc(Cl)cc2)n(-c2ccc(S(N)(=O)=O)cc2)c1C
Efficacy [1]: 3%
EC50 [2]: > 30 µM

SMILES: CCOC(=O)c1cc(-c2ccc(Br)cc2)n(-c2ccc(S(N)(=O)=O)cc2)c1C
Efficacy [1]: 20%
remaining at 0.5 h [3]: 2%
EC50 [2]: 2.6 µM

SMILES: Cc1cc(C(=O)c2cc(-c3ccc(Cl)cc3)n(-c3ccc(S(N)(=O)=O)cc3)c2C)ccc1Cl
Efficacy [1]: 9%
remaining at 0.5 h [3]: 38%
EC50 [2]: 4.88 µM

SMILES: COc1ccc(F)cc1C(=O)c1cc(-c2ccc(Cl)cc2)n(-c2ccc(S(N)(=O)=O)cc2)c1C
Efficacy [1]: 26%
remaining at 0.5 h [3]: 45%
EC50 [2]: 10.5 µM

SMILES: Cc1c(C(=O)c2ccc(Cl)cc2)cc(-c2ccc(Cl)cc2)n1-c1ccc(S(N)(=O)=O)cc1
Efficacy [1]: 5%
EC50 [2]: > 30 µM

SMILES: CCCN(CCO)C(=O)c1cc(-c2ccc(Cl)cc2)n(-c2ccc(S(N)(=O)=O)cc2)c1C
Efficacy [1]: 11%
remaining at 0.5 h [3]: 58%
EC50 [2]: 3.6 µM

SMILES: Cc1c(C(=O)CC(C)C)cc(-c2ccc(Cl)cc2)n1-c1ccc(S(N)(=O)=O)cc1
Efficacy [1]: 74%
remaining at 0.5 h [3]: 44%
EC50 [2]: 3.9 µM

SMILES: Cc1c(C(=O)N(C)C(C)C)cc(-c2ccc(Cl)cc2)n1-c1ccc(S(N)(=O)=O)cc1
Efficacy [1]: 8%
EC50 [2]: > 30 µM

SMILES: Cc1ccc(C(=O)c2cc(-c3ccc(Cl)cc3)n(-c3ccc(S(N)(=O)=O)cc3)c2C)cc1
Efficacy [1]: 7%
EC50 [2]: > 30 µM
